NPY Y2 blocker = NPY-Y2 receptor antagonists, primary screen, cell-based; Neuropeptide Y receptor type 2 (Homo sapiens), P49146; NPY-Y2 expressing cells, antagonist mode; inhibition, % at 2.7 µM; hit rate 0.99% among 140,000; AID 793, 2007; in the data active means inhibition above about 17%;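 further: 0% = vehicle with agonist challenge and 100% = reference antagonist with challenge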
NPY-Y2 PAM-ag = NPY-Y2 potentiators or agonists, primary screen, cell-based; Neuropeptide Y receptor type 2 (Homo sapiens), P49146; cells expressing NPY-Y2, potentiator/agonist read-out; activation, % at 3.6 µM; hit rate 0.45% among 220,000; AID 1359, 2008; in the data active means activation above about 27%;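 further: cells stimulated with NPY near EC25 plus isoproterenol at EC100; 0% = vehicle plus submaximal agonist and 100% = vehicle plus saturating agonist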
NPY-Y1 antag = NPY-Y1 receptor antagonists, primary screen, cell-based | Neuropeptide Y receptor type 1 (Homo sapiens), P25929 | HEK293-CNG Y1 cells, membrane potential fluorescence; NPY at EC95, then isoproterenol | inhibition, % at 3.6 µM | hit rate 1% among 200,000 | AID 1040, 2008;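 active means inhibition above the campaign mean inhibition of all tested compounds plus 3 SD, cut at about 20% in these data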;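 further: 0% = DMSO wells given NPY plus isoproterenol and 100% = isoproterenol alone without NPY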
Target sequence (P25929 whole entry, looked up): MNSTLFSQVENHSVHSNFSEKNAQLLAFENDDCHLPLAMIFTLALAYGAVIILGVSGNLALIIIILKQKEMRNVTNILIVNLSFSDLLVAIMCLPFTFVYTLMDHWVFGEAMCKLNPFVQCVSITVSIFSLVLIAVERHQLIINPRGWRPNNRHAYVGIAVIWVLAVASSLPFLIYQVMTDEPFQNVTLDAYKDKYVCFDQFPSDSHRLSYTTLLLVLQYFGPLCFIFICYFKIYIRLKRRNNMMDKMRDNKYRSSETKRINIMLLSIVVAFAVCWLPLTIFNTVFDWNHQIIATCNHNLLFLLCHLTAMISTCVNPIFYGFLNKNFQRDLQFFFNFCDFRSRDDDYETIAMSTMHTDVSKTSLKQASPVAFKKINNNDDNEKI
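Test system – HEK293 Y1/CNG channel cell line · Also added – NPY agonist 25 nM, then isoproterenol 1 µM plus Ro 20-1724 25 µM · Compound dosing – one concentration, 3.6 µM, in 0.4% DMSO · Schedule – compound incubation 1 h at room temperature, readout 45 min post-stimulation · Technique – fluorescence, membrane potential probe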
NPY-Y1 PAM-ag = NPY-Y1 receptor potentiators or agonists, primary screen, cell-based; NPY-Y1 expressing cells, potentiator/agonist activation; AID 1304, 2008; hit rate 0.37% among 220,000; activation, % at 3.6 µM; in the data active means activation above about 33%, passing the limit was not always enough;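 further: cells stimulated with NPY at EC10 then isoproterenol at EC100; 0% = low agonist plus stimulus and 100% = saturating agonist plus stimulus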
NPY-Y1 antag ct = NPY-Y1 receptor antagonists, selectivity check, counter-screen for NPY-Y2 antagonist project, cell-based. shares compounds with NPY Y2 blocker. cell-based NPY-Y1 antagonism counterscreen. inhibition, % at 3.6 µM. hit rate 19% among 710. AID 1256, 2008; in the data active means inhibition above about 20%;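 further: cells challenged with NPY then isoproterenol with cAMP sensed through a CNG channel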
NPY-Y2 ant conf = NPY-Y2 receptor antagonists, retest of hits, confirmation, HEK293-CNG cells, membrane potential fluorescence, triplicate. AID 1257, 2008. hit rate 32% among 710. inhibition, % at 2.8 µM. shares compounds with NPY Y2 blocker. HEK293 NPY-Y2 CNG channel;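 active means mean inhibition of triplicate wells above the hit cutoff set in the primary screen, cut at about 17% in these data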;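 further: 0% = DMSO with NPY challenge and 100% = BIIE0246 high control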
* = called active by the depositor; x = no result given. Rows were chosen to be rich in hits. Some 1.9% of all compounds tested hit in one or more screens of this group.

SMILES	NPY Y2 blocker	NPY-Y2 PAM-ag	NPY-Y1 antag	NPY-Y1 PAM-ag	others
CN(C)C(=O)C(CCN1CCC(O)(c2ccc(Cl)cc2)CC1)(c1ccccc1)c1ccccc1	24.7*	-0.4	19.4	-38.9	NPY-Y1 antag ct=15.2;NPY-Y2 ant conf=27.7*
O=C(O)CC(C(=O)Nc1ccc(F)cc1)C1CCCO1 (stereo not given)	x	-1.8	x	13.7
O=C(c1ccc([N+](=O)[O-])cc1)N1CCN(c2cccc3[nH]ccc23)CC1	x	7.1	x	7.6
CCCC(O)(CCC)C(=O)NN(C(=O)OC)c1ccccc1	19.6*	-18.8	15.4	-13.7	NPY-Y1 antag ct=7.9;NPY-Y2 ant conf=10.8
CCC(c1nnnn1Cc1ccc2c(c1)OCO2)N1CCN(c2ccccc2)CC1 (stereo not given)	17.5*	-40.6	19.9	-24.0	NPY-Y1 antag ct=13.1;NPY-Y2 ant conf=7.9
COc1cc(/C=N/n2cnnc2)ccc1OCc1ccccc1	2.9	-2.0	4.8	-15.0
Cc1c(CCOC(=O)C23CC4CC(CC(C4)C2)C3)sc[n+]1CC#N	x	8.9	-2.0	3.4
Cc1cc2ncn(-c3ncnc4sc(C)c(C)c34)c2cc1C	4.1	-9.5	5.2	-18.3
COc1ccc(N2C(=O)/C(=C\c3ccco3)N=C2SCC(=O)N(C(C)C)C(C)C)cc1Cl	17.9*	-1.8	5.5	-11.5	NPY-Y1 antag ct=7.7;NPY-Y2 ant conf=9.8
COCCNC(=O)c1onc(CSc2cc(C)ccc2C)c1C(=O)O	10.3	-23.0	7.0	-6.2
COC(=O)c1cn(NC(=O)c2cccc(OC)c2)c(=O)c2ccccc12	7.2	-17.8	1.4	-9.3
COc1ccc(C(C)=O)cc1CSc1nc2ccccc2c(=O)n1-c1ccccc1C	20.4*	-1.1	15.5	-12.3	NPY-Y1 antag ct=11.2;NPY-Y2 ant conf=13.0
CC(=O)Oc1ccc(C(c2ccc(OC(C)=O)cc2)c2ccccn2)cc1	108.2*	-28.2	102.0*	-125.0
COc1ccc(/C=N/NC(=O)CCOc2ccccc2C)cc1OC	35.0*	13.4	7.6	-17.6	NPY-Y1 antag ct=11.9;NPY-Y2 ant conf=15.8
Cc1cc2c(c(Sc3ccccc3)n1)C(=O)OC2	22.2*	4.6	0.4	12.5	NPY-Y1 antag ct=-1.9;NPY-Y2 ant conf=-0.2
COc1cccc(CNC(=O)CN2C(=O)CSc3ccc(S(=O)(=O)N4CCCC4)cc32)c1	x	-11.8	4.8	-19.1
CCOc1ccc(-n2cc(C(=O)Nc3cccc(Cl)c3)c3cc(OC)c(OC)cc3c2=O)cc1	17.7*	-30.2	12.9	-61.8	NPY-Y1 antag ct=11.7;NPY-Y2 ant conf=20.3*
O=C1OC(/C(=C\Nc2cc(Cl)ccc2O)[N+](=O)[O-])c2ccccc21 (stereo not given)	x	3.9	-3.1	6.1
CCN(CC)C(=O)Cn1cnc2sc(C(=O)Nc3cc(OC)c(OC)c(OC)c3)c(C)c2c1=O	0.9	10.0	0.4	24.8
O=C(OCc1nnc(-c2ccccc2)o1)c1ccc2c(c1)OCCO2	19.8*	-39.9	10.6	-27.7
CCn1ncc(Br)c1C(=O)Nc1ccc(F)cc1F	1.7	3.7	1.9	2.3
Cc1cc(Nc2ncc(Cl)cc2Cl)n(-c2ccccc2C)n1	20.1*	-0.9	28.9*	-12.2
COc1cccc(C(=O)Nc2ccc(C)cc2)c1	3.6	7.8	-8.9	-14.1
COc1ccc(CNC(=O)C(NC(C)=O)C(=O)Nc2ccc(OC)cc2)cc1 (stereo not given)	21.2*	2.4	5.1	16.3	NPY-Y1 antag ct=-0.3;NPY-Y2 ant conf=-1.3
S=C(NCCc1ccccc1)N/N=C/c1cccc(Cl)c1Cl	26.3*	-10.4	18.2	-65.7	NPY-Y1 antag ct=30.9*;NPY-Y2 ant conf=50.1*
SMILES	NPY Y2 blocker	NPY-Y2 PAM-ag	NPY-Y1 antag	NPY-Y1 PAM-ag	others
CC(=O)c1sc(NC(=O)C=C(C)C)nc1C	0.2	19.1	-1.0	12.0
Cn1c(-c2sc3ccccc3c2Cl)n[nH]c1=S	17.3*	-26.1	18.3	-29.8	NPY-Y1 antag ct=14.8;NPY-Y2 ant conf=12.1
CN1CCN(c2ccccc2NC(=O)c2ccc(-c3ccc(Cl)cc3Cl)o2)CC1	17.2*	-9.4	8.3	-66.2	NPY-Y1 antag ct=11.7;NPY-Y2 ant conf=24.7*
CNCc1ccccc1Sc1ccc(OC)cc1	19.5*	-17.2	5.0	-33.9	NPY-Y1 antag ct=1.9;NPY-Y2 ant conf=6.0
O=C(Nc1ccc(S(=O)(=O)Nc2ccc(Cl)cc2)cc1)C1CCCO1 (stereo not given)	-1.9	12.7	-13.1	7.3
Cc1ccc(NC(=S)N/N=C/c2ccc(Cl)c([N+](=O)[O-])c2)cc1	0.7	-15.8	0.9	4.5
CCOc1ccc2ccccc2c1C(=O)N1CCN(c2ccccc2)CC1	18.3*	10.0	18.6	-12.7	NPY-Y1 antag ct=16.9;NPY-Y2 ant conf=9.6
CC(C)Cn1c(N)c(C(=O)NCC2CCCO2)c2nc3ccccc3nc21 (stereo not given)	19.6*	4.5	12.7	-16.2	NPY-Y1 antag ct=15.8;NPY-Y2 ant conf=7.5
O=C(CSc1cccc2cccc(Cl)c12)OCC(=O)N1CCN(C(=O)c2ccco2)CC1	18.8*	-22.0	12.3	-17.5	NPY-Y1 antag ct=14.6;NPY-Y2 ant conf=12.4
COc1ccc(Cc2nnc(NC(=O)c3cccc([N+](=O)[O-])c3)s2)cc1	2.5	9.0	-3.0	0.8
Cc1cccc(Nc2nc(NCc3ccco3)c3ccccc3n2)c1	26.6*	9.8	5.0	-1.9	NPY-Y1 antag ct=22.1*;NPY-Y2 ant conf=20.0*
Cc1cc(N2CCC(C)CC2)nc(NCc2ccccc2)n1	17.4*	-19.7	14.1	-37.5	NPY-Y1 antag ct=32.6*;NPY-Y2 ant conf=33.2*
CCOC(=O)Nc1nc(-c2ccc(Cl)cc2Cl)cs1	-1.1	-3.4	-1.2	-12.3
COC(OC)c1ccc(C#N)c(=O)[nH]1	x	1.9	-1.7	-23.2
O=C(NCc1ccccc1)c1cc[n+](CC(=O)c2cccs2)cc1	x	2.4	x	10.9
COc1ccccc1C(c1nnnn1CCc1ccccc1)N1CCCCCC1 (stereo not given)	26.4*	1.4	14.6	6.8	NPY-Y1 antag ct=6.0;NPY-Y2 ant conf=4.0
COCCSc1ccccc1C(=O)NCc1cccnc1	x	2.1	3.0	-4.2
O=C(CCc1nc2ccccc2[nH]c1=O)N/N=C/c1ccccc1	x	2.5	-2.7	-9.6
CN(C)S(=O)(=O)c1cccc(C(=O)NCc2cccs2)c1	1.7	0.2	3.1	7.2
CCC(C)N(C(=O)Cn1nnc2ccccc21)C(C(=O)Nc1ccc(F)cc1)c1cccc(OC)c1 (stereo not given)	18.4*	-63.5	16.1	-36.6	NPY-Y1 antag ct=10.6;NPY-Y2 ant conf=11.3
Cc1ccc(OC(=O)CCN2C(=O)c3ccccc3C2=O)cc1C	x	-10.2	-4.2	-5.7
CCC1=Nc2ccc(Br)cc2C(c2ccccc2)N1CC(=O)OC (stereo not given)	22.7*	-16.0	14.1	6.2	NPY-Y1 antag ct=13.0;NPY-Y2 ant conf=23.4*
CC(C)(C)C(=O)Nc1cc(S(=O)(=O)N2CCCCC2)ccc1N1CCCCC1	x	-21.3	1.9	-32.2
CC(C)(C)NCc1cc(Br)ccc1OCc1cccs1	20.2*	28.6	16.2	17.8	NPY-Y1 antag ct=5.4;NPY-Y2 ant conf=4.4
Cc1ccc(CSCCNC(=O)c2ccc(N(C)S(=O)(=O)c3ccccc3)cc2)cc1	17.9*	-25.8	4.9	-35.6	NPY-Y1 antag ct=10.3;NPY-Y2 ant conf=14.7

Source: PubChem BioAssay
